This is one part of a sample in which hits are shown more often than they occur.
ROMK primary – modulators of human ROMK potassium channel; Tet-inducible ROMK, thallium flux fluorescence; actives lie on both sides; AID 1918; 130,000 compounds, 2% hits; B-score at 10 µM; P48048;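 active = signal ratio slope over the read window, or its plate-corrected B-score, at least 3 SD from the plate mean, either direction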;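 also: B-score of the F/F0 ratio slope over 7 to 12 s after thallium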
Target sequence (P48048 whole entry, looked up): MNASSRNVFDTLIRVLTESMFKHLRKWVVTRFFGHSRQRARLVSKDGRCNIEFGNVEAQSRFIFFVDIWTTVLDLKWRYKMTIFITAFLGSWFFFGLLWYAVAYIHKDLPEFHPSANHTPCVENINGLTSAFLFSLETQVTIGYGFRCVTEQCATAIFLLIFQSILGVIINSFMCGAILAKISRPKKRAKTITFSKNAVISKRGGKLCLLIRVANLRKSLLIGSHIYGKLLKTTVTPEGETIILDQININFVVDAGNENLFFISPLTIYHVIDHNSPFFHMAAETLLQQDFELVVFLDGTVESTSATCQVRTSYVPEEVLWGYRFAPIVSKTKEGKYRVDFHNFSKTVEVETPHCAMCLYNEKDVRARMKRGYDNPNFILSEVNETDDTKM
Biofilm kill mix – mixture kills Candida albicans biofilm cells; 120,000 compounds, 0.02% hits; inhibition, % at 7.6 µM; C. albicans biofilm persisters + clotrimazole, fluorescence viability; primary screen in compound mixtures of four per well;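 also: compounds exposed to preformed 24 h biofilms for 48 h; 0% = untreated biofilm control and 100% = clotrimazole plus chlorhexidine kill blank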
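Test system: C. albicans biofilms. Buffer or medium: RPMI/MOPS medium, pH 7.0. Timing: 48 h compound exposure at 37 °C. Technique: Alamar Blue fluorescence. Evaluation: percent inhibition of biofilm viability.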
ROMK hit retest – retested hit modulating human ROMK potassium channel; shares compounds with ROMK primary; ROMK thallium flux, fluorescence ratio; active compounds read low; normalized thallium flux (F/F0 slope) at 10 µM; 3,000 compounds, 54% hits;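 active = Flux at 10 µM at least 3 SD below or above vehicle control mean in one or both replicates; inconclusive = no clear call, values can overlap the other calls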
Numbers without * were called inactive; ? = inconclusive; · = no result shown.

SMILES	ROMK primary	Biofilm kill mix	ROMK hit retest
CCN(CC)S(=O)(=O)c1ccc(C(=O)Nc2nnc(-c3ccco3)o2)cc1	-0.25	13	·
c1cc2c(cn1)cnc1cscc12	2.6*	13	0.092
NC(=O)c1c(NC(=O)c2cccnc2)sc2c1CCCC2	-0.12	12	·
CCC(C(=O)Nc1cccc(C(=O)O)c1C)c1ccccc1 (configuration not stated)	0.27	-7	·
C#CC(C)(CC)NC(=O)c1cc2cccc(CC=C)c2oc1=O (configuration not stated)	0.69	14	·
Cc1cc(=O)n2ccsc2n1	0.34	11	·
CCOC(=O)C1=C(C)N(C)C(=S)NC1c1cc(OC)ccc1OC (configuration not stated)	·	4	·
COc1ccc(-c2nc(-c3ccc(NC(=O)c4ccncc4)cc3)no2)cc1OC	·	·	0.079
Cc1sc2cc3c(c(C(=O)c4ccccc4)[n+]2c1C)-c1cccc2cccc-3c12	-3.1*	16	0.055*
Cc1cc(C(=O)CSc2nc3ccccc3c(=O)n2C)c(C)n1CC1CCCO1 (configuration not stated)	-8.5*	14	0.06*
S=C(NCCc1ccccc1)N1CCc2ccccc2C1	-1.3	4	·
CC(=O)O[C@@H]1[C@H]2[C@@H](C[C@@H](C)[C@@H]3CCC(=O)[C@@]13C)OC(=O)[C@@H]2C	·	6	·
COc1cccc(/C=C2\SC(=S)N(CC3CCCO3)C2=O)c1 (configuration not stated)	·	12	·
Cc1cccc(C)c1NC(=S)N1CCCN(Cc2ccc(F)cc2)C1	·	15	·
CSc1ccc(CN2CCN(Cc3ccc([N+](=O)[O-])cc3)CC2)cc1	-3.9*	11	0.054*
CC(C)c1ccc(/C=C/C(=O)NC2CCCCC2)cc1	·	4	·
CC(=O)c1ccc(N=c2scc(C)n2C(C)C)cc1	0.45	1	·
Cc1ccc2nc(NC(=O)C3CCCN3C(=O)OC(C)(C)C)sc2c1 (configuration not stated)	0.3	-4	·
c1cncc(CNc2ncnc3sccc23)c1	-0.55	2	·
CCOC(=O)CCCSc1nnc(CCCCCN2C(=O)c3cccc4cccc(c34)C2=O)o1	-0.6	3	·
Cc1cc(NC(=O)CSc2nnc(-c3ccncc3)n2-c2ccc(F)cc2)no1	1.1	-9	·
Cc1ccccc1-n1c(C)cc(/C=C2/C(=N)N3C(c4ccccc4)=CSC3=NC2=O)c1C	·	21	·
CCC(C)(C(=O)NC1CCCC1)N(Cc1cccs1)C(=O)Cc1cccs1 (configuration not stated)	1.1	·	·
Cc1cccc(C)c1NC(=O)C(c1ccc([N+](=O)[O-])cc1)N(C)C(=O)c1ccccn1 (configuration not stated)	0.034	13	·
COc1cccc(CNc2ccccc2O)c1OCc1ccccc1F	1.2	11	·
SMILES	ROMK primary	Biofilm kill mix	ROMK hit retest
O=C(CSCc1ccc(Cl)cc1)Nc1ccccc1O	2.3*	2	0.074
CC(/C=N/NC(=O)c1cc(-c2ccncc2)nc2ccccc12)=C\c1ccco1	3.7*	·	0.09
C/C(=N\NC(=O)c1ccc(O)cc1)c1ccc2c(c1)Nc1ccccc1S2	·	28	·
CN1CCN(C(=O)/C(=C/c2ccc(F)cc2)c2ccsc2)CC1	-0.086	3	·
COc1ccc(/C=C/C(=O)N(C)c2ccccc2C(=O)O)cc1	0.38	20	·
CC1(C)CC(=O)C(C=NCCN2CCN(C(=O)CC3CCCC3)CC2)=C(O)C1	0.081	·	·
CN(C)CCCN(C(=O)c1ccco1)c1nc2ccc(Br)cc2s1	-0.025	17	·
CC1(C)CC(=O)C2=C(C1)OC1=C(C(=O)CC(C)(C)C1)C2c1ccc(O)c([N+](=O)[O-])c1	0.1	9	·
O=C(O)C1CC=CCC1C(=O)NNc1ccccc1 (configuration not stated)	0.72	13	·
CCS(=O)(=O)N1CCN(Cc2ccc([N+](=O)[O-])cc2)CC1	·	8	·
c1ccc(CC2=NCCN2)cc1	3.1*	·	0.079
N#C/C(=C\c1ccc(C#N)cc1)C(=O)N1CCCC1	-5.1*	10	0.04*
COc1ccc(CC(NC(C)=O)C(=O)NC2CCN(c3ncccc3[N+](=O)[O-])CC2)cc1 (configuration not stated)	-1.6	9	·
Nc1c(C(=O)c2ccccc2)sc2nsc(SCCN3CCCC3)c12	·	13	·
COc1cccc(CNCCSc2nnnn2C)c1OC	1.3	·	·
Cc1cc(C(=O)Nn2c(-c3ccc(Br)cc3)nc3ccccc3c2=O)ccc1[N+](=O)[O-]	-1.4	12	·
CCN(CC(=O)Nc1cccc(OC)c1)c1ncnc2sc(C)c(C)c12	-0.89	17	·
O=C1/C(=C/c2ccccc2)Nc2ccccc21	·	·	0.023*
C/C(=N\NC(=O)c1ccc([N+](=O)[O-])cc1)c1cc2ccccc2oc1=O	·	16	·
COc1ccc(C2=NOC(C(=O)NCc3cccs3)C2)cc1 (configuration not stated)	3.8*	·	0.084
CCc1cccc(NC(=O)NC(=O)Cn2nnc(C(=O)OC)c2C(=O)OC)c1	-0.64	12	·
CC1=[N+](C)c2c(ccc3cccnc23)C1(C)C	0.35	6	·
O=C(NC(=S)NNC(=O)c1ccc(Cl)cc1Cl)c1cccnc1	1.1	7	·
O=C(NCc1cccnc1)/C(=C/c1ccc(-c2ccc(Cl)cc2)o1)S(=O)(=O)c1ccccc1	·	·	0.055*
Cc1ccc(C(=O)N/C(=C/c2ccc(-c3cc(C(F)(F)F)ccc3Cl)o2)C(=O)NCc2cccnc2)cc1	-0.95	·	·
SMILES	ROMK primary	Biofilm kill mix	ROMK hit retest
Cc1ccsc1/C=N/n1c(-c2ccccn2)n[nH]c1=S	-0.0044	9	·
c1ccc(-c2cn(-c3ccccc3)c3[n+]2CCS3)cc1	-0.61	9	·
CS(=O)(=O)c1ccc(C(=O)OCc2nnc(-c3ccc(Cl)cc3)o2)cc1[N+](=O)[O-]	1.4	9	·
Cn1c(=O)oc2cc(S(=O)(=O)Nc3cccc4c3CCCC4)ccc21	-0.52	·	·
COc1ccccc1CNC(=O)C/C(C)=N/NC(=O)COc1ccc(C)cc1Br	2.8*	10	0.078
COc1ccccc1NC(=O)/C(C#N)=C/c1c(C)nn(-c2ccc(F)cc2)c1Cl	·	15	·
OC(CNCCCCNCC(O)C(F)(F)F)C(F)(F)F (configuration not stated)	2.7*	13	0.08
CCCCn1nc(CC(=O)NCCN(CC)CC)c2ccccc2c1=O	-0.04	10	·
COc1ccc(CC(=O)NCCc2ccc(S(N)(=O)=O)cc2)cc1	1.5*	·	0.085
Cc1oc(-c2cccs2)nc1CN1CCC(CO)(CCOc2ccccc2)CC1	-1.6	24	·
S=C(NCc1ccc2c(c1)OCO2)NC1CC1	-19*	9	0.089
Cn1c(=O)c([N+](=O)[O-])c(Cl)c2ccccc21	-5.1*	16	0.049*
CCOc1cc(O)c(-c2[nH]ncc2-c2nc(C)cs2)cc1CC	·	19	·
CCOC(=O)N1CCN(C(=O)CSCc2nc(-c3ccccc3C)oc2C)CC1	0.14	·	·
N#Cc1c2ccccc2nc2ccccc12	·	24	·
CN(C)c1ccc([C@@H]2[C@@H]([N+](=O)[O-])[C@H]3C=Cc4ccccc4N3[C@H]2C(=O)c2ccc(Cl)cc2)cc1	-1.9	14	·
c1cnc2ncc3sccc3c2c1	-0.25	5	·
